According to ChEMBL document CHEMBL1147048, “Identification of anti-prion compounds as efficient inhibitors of polyglutamine protein aggregation in a zebrafish model” (J Biol Chem, 2007):
The source made the active and inactive calls. The rule behind the calls is not given here.

Tests used:
[1] = Inhibition of detergent insoluble aggregation of mutant poly Q102-GFP expressed in zebrafish embryo at 50 uM by filter trap assay
Procedure, shortened: (§1)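 AB wild-type embryos were injected at the 1-2 cell stage with Q102-GFP mRNA. They were then kept in E3 with 1% DMSO plus compound (isoproterenol dissolved in water), with the chorion disrupted; controls received solvent alone. After 24 h at 28.5 °C, lysates were heated in 4% SDS/100 mM DTT, filtered through 0.2 µm cellulose acetate, probed with anti-GFP and quantified by densitometry. Solvent control was set to 100%; n=3-5 injections.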

[2] = test system: N2a; assay: Inhibition of aggregation of poly Q102-GFP in mouse N2a cells by filter trap assay; type: cell-based
[3] = species on record: Danio rerio; assay: Effect on suppression of abnormal morphology and death of zebrafish embryo expressing Q102-GFP; type: organism-based; conditions: in vivo
[4] = Suppression of aggregation of poly Q102-GFP mutant expressed in zebrafish embryo by filter trap assay; procedure, shortened: as §1
[5] = species on record: Danio rerio; assay: Suppression of inclusion formation in zebrafish embryo expressing poly Q102-GFP protein after 24 hrs at 1 uM; type: functional, organism-based
[6] = Suppression of aggregation of poly Q102-GFP protein expressed in zebrafish embryo at 10 uM by filter trap assay; procedure, shortened: as §1

| Compound | Activity [2] | Activity [3] | also measured |
| --- | --- | --- | --- |
| O=C(N/N=C/c1ccc2ccccc2c1)c1ccc(O)c(O)c1 | Active | Not Active | Activity [1]: Active |
| Nc1c(/N=N/c2ccc(-c3ccc(/N=N/c4cc(S(=O)(=O)O)c5ccccc5c4N)cc3)cc2)cc(S(=O)(=O)O)c2ccccc12 | – | – | Activity [4]: Active |
| COc1c(C)c2c(c(O)c1C/C=C(\C)CCC(=O)O)C(=O)OC2 | – | – | Activity [5]: inactive |
| COc1cc(/C=N/N=C(N)N)ccc1OCc1c(C)c(C)c(Br)c(C)c1C.Cl | Active | Not Active | – |
| Cc1cc(O)c(C)c2sc(N)nc12 | Active | Not Active | Activity [4]: Active |
| CC(C)NCC(O)c1ccc(O)c(O)c1 (centres undefined) | – | – | Activity [6]: inactive |
| O=C(N/N=C/c1ccc2ccccc2c1)c1cccc(Cl)c1 | Active | Not Active | Activity [1]: Active |
